Holding throughout (assay type): functional
Test [1] in a line: Antiproliferative activity against multidrug-resistant P-gp expressing human KBVIN cells by sulforhodamine B assay. In a few lines:
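Vincristine-resistant KB subline kept in 100 nM vincristine, then grown 7–10 days without it before testing. RPMI 1640 with 10% FBS, 37 °C, 5% CO2. 3–5 × 10³ cells/well exposed 72 h to a concentration series, paclitaxel as assay control. SRB staining after TCA fixation, A515 read. GI50 is the 50% absorbance reduction versus untreated cells; three or more experiments.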

Test [2] has as its system KB. The experiment in a line: Antiproliferative activity against human KB cells by sulforhodamine B assay. In a few lines: (§1)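 Cells in RPMI 1640 (25 mM HEPES, 2 mM L-glutamine, 10% heat-inactivated FBS, antibiotics) at 37 °C, 5% CO2. Seeded at 3–5 × 10³/well with graded concentrations, paclitaxel as assay control, for 72 h. TCA-fixed, stained with 0.04% SRB, dye dissolved in 10 mM Tris, A515 read. GI50 is the concentration halving absorbance versus untreated cells; three or more experiments.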

For test [3], the system named is A549. The experiment in a line: Antiproliferative activity against human A549 cells by sulforhodamine B assay. The gist of the method:
as §1

Test [4] can be described thus: Selectivity ratio of GI50 for human KB cells to GI50 for multidrug-resistant P-gp expressing human KBVIN cells. In a few lines:
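Ratio of GI50 in parental KB to GI50 in P-gp-overexpressing KB-VIN. […] KB-VIN cells were grown 7–10 days without vincristine before the assay.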

Test [5] relates to DU-145. As to the kind of experiment: Antiproliferative activity against human DU145 cells by sulforhodamine B assay. The gist of the method: as §1
On the technique in general: Sulforhodamine B stains cellular protein and so reports cell mass.

One may read the GI50 as the concentration at which growth is held to half of that of the control. A lower GI50 goes with more potent growth inhibition.

In the case of `CCN1C[C@]2(C)CC[C@H](OC)[C@@]34[C@@H]5C[C@H]6[C@H](OC)[C@@H]5[C@@]5(C[C@@H]6OC)OCO[C@@]5(C(=O)[C@H]23)[C@@H]14` [PACININE], the GI50 in test [1], in test [2], in test [3] and in test [5] was above 20 µM in each case. Further, the RatioGI50 in test [4] is listed as above 20.

On to `CC(=O)O[C@H]1C(=O)[C@@]2(C)[C@H]([C@H](OC(=O)c3ccccc3)[C@]3(O)C[C@H](OC(=O)[C@H](O)[C@@H](NC(=O)c4ccccc4)c4ccccc4)C(C)=C1C3(C)C)[C@]1(OC(C)=O)CO[C@@H]1C[C@@H]2O` [PACLITAXEL], for which the GI50 is 0.95 µM in test [1], 0.0064 µM in test [2], 0.0071 µM in test [3] and 0.0057 µM in test [5]. The RatioGI50 in test [4] came out at 0.0067.

`C=C1[C@H]2C[C@H]3C4N5C[C@]6(C)CCC[C@]47[C@H]([C@H]2O)C3(C[C@]5(O)[C@H]67)[C@@H]1O` [PSEUDOKOBUSINE]: the 50% growth inhibitory concentration (GI50) in test [1], in test [2], in test [3] and in test [5] was above 20 µM throughout. Further, the RatioGI50 in test [4] is given as above 20.

For `CCN1C[C@]2(C)CC[C@H](OC)[C@@]34[C@@H]5C[C@H]6[C@H](O)[C@@H]5[C@@]5(C[C@@H]6OC)OCO[C@@]5(C(=O)[C@H]23)[C@@H]14` [YUNNADELPHININE], the GI50 in test [1], in test [2], in test [3] and in test [5] was above 20 µM throughout. For the same compound, the RatioGI50 in test [4] is reported as above 20.

The values above are taken from ChEMBL document CHEMBL3400028, “Evaluation of Aconitum diterpenoid alkaloids as antiproliferative agents” (2015).
